Legend:
A549 = test: Cytotoxicity against human A549 cells after 72 hrs by MTT assay; type: functional, cell-based
How it was run: (§1)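 Cells were grown in MEM with 10% FBS. About 4 × 10³ cells per well were seeded and held 24 h at 37 °C in 5% CO₂, then exposed to compound at the indicated final concentrations for 72 h. MTT was added at 5 µg/mL final for 4 h at 37 °C, and formazan was dissolved in DMSO. Absorbance was read at 492 nm against 630 nm reference. Each compound was tested three times per line, and IC₅₀ values were averaged.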

HeLa = test: Cytotoxicity against human HeLa cells after 72 hrs by MTT assay; type: functional, cell-based; how it was run: as §1
MCF7 = test: Cytotoxicity against human MCF7 cells after 72 hrs by MTT assay; type: functional, cell-based; how it was run: as §1
[1] = Cytotoxicity against human PC3 cells after 72 hrs by MTT assay; type: functional, cell-based, PC-3; how it was run: as §1
[2] = Cytotoxicity against human NSCLC cells; type: functional, cell-based
[3] = molecular target: Epidermal growth factor receptor (Homo sapiens, UniProt P00533); test: Inhibition of EGFR (unknown origin) using FAM-labeled peptide as substrate preincubated for 10 mins followed by addition of substrate by mobility shift assay
[4] = molecular target: Vascular endothelial growth factor receptor 2 (Homo sapiens, UniProt P35968); test: Inhibition of VEGFR2 (unknown origin) using FAM-labeled peptide as substrate preincubated for 10 mins followed by addition of substrate by mobility shift assay
How it was run: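 Mobility-shift kinase assay. Compounds were serially diluted in 100% DMSO and combined with enzyme for 10 min at room temperature. FAM-labeled peptide plus ATP was then added and incubated at 28 °C. The reaction was stopped with EDTA-containing buffer. Conversion was read on Caliper, and % inhibition = (max − conversion)/(max − min) × 100. IC₅₀ was averaged from at least two experiments.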

[5] = Homo sapiens, A549, 72 h, read-out: IC50
[6] = Homo sapiens, MCF7, 72 h, read-out: IC50
[7] = Homo sapiens, PC-3, 72 h, read-out: IC50

Epidermal growth factor receptor, sequence (P00533 whole entry): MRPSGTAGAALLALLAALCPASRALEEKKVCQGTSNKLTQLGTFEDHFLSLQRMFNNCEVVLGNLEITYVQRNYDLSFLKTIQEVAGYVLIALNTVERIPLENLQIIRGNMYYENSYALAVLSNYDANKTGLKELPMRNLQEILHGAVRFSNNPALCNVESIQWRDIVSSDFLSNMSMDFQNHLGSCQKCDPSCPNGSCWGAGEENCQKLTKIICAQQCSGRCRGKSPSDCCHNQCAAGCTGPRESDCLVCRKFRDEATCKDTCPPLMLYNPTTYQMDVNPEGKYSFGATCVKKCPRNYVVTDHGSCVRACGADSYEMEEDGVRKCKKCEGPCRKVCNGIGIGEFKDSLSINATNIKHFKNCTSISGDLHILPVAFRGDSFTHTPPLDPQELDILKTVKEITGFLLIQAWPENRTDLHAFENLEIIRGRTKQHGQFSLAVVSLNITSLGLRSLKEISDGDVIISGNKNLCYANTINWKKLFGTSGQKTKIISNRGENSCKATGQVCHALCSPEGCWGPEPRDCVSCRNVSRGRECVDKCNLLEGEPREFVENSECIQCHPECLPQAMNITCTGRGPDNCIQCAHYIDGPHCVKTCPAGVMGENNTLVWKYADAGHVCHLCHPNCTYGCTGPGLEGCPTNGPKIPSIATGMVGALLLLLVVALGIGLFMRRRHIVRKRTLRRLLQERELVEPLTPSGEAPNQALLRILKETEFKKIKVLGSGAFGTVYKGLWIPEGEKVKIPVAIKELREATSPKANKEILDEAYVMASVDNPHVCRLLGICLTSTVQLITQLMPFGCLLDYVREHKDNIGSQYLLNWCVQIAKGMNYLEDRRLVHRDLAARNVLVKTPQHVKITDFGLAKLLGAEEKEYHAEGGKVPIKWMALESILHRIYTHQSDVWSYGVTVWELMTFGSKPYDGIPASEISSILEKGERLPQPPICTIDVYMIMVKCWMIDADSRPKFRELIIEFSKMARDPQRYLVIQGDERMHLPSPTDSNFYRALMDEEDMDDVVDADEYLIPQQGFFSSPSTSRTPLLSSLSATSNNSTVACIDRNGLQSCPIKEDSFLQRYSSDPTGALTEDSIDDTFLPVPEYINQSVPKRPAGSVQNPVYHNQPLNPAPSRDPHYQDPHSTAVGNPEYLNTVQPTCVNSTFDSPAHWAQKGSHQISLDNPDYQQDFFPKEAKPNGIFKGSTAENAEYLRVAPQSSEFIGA
Vascular endothelial growth factor receptor 2, sequence (P35968 whole entry): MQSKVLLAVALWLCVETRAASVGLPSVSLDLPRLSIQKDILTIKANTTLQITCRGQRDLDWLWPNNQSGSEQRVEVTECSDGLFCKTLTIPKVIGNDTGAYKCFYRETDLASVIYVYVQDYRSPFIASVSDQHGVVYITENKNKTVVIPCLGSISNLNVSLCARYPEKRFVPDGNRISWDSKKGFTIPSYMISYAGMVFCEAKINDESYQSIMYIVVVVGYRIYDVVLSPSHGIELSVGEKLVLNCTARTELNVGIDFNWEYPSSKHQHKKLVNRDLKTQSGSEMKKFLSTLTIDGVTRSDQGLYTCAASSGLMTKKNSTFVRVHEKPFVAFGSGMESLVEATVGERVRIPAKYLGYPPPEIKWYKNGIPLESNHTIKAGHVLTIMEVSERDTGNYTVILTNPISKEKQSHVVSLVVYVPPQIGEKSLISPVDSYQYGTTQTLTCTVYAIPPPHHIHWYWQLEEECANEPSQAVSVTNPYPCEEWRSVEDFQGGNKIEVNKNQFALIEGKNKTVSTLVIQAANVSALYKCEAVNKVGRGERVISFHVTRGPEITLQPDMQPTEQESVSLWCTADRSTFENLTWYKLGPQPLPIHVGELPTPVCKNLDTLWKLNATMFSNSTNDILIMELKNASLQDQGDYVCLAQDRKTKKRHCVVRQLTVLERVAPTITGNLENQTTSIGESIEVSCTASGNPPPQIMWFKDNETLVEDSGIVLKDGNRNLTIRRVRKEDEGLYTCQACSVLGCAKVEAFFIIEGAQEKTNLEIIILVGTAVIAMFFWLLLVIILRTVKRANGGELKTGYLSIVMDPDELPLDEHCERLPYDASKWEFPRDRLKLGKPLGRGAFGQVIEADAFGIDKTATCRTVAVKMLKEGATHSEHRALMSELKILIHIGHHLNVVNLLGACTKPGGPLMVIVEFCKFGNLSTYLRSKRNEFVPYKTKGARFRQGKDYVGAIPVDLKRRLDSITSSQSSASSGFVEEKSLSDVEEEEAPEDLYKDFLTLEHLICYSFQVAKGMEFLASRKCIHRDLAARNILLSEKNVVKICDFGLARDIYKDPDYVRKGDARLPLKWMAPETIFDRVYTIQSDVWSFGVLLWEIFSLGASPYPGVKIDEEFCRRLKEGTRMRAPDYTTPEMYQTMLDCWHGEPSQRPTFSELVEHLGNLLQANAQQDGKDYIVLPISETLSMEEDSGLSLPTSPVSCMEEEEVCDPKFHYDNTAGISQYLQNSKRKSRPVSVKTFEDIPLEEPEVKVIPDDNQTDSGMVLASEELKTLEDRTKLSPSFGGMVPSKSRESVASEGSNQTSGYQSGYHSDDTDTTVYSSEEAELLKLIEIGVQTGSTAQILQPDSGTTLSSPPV

Row | Structure (SMILES) | IC50 (A549; [5]) | IC50 (HeLa) | IC50 (MCF7; [6]) | IC50 [1, 7] | IC50 (A549; a549) | IC50 ([1]; pc-3) | IC50 (MCF7; mcf7) | IC50 [2] | IC50 [3] | IC50 [4]
1 | COc1ccc(OC)c(/C=C/C(=O)Nc2cc3c(Nc4ccc(F)c(Cl)c4)ncnc3cc2O[C@H]2CCOC2)c1 | 7.3 µM | 26.8 µM | 36.3 µM | 8.73 µM | – | – | – | – | – | –
2 | COc1cc(/C=C/C(=O)Nc2cc3c(Nc4ccc(F)c(Cl)c4)ncnc3cc2OC)cc(OC)c1 | – | – | 38.5 µM | – | Not Active | Not Active | – | – | – | –
3 | COc1cc(/C=C/C(=O)Nc2cc3c(Nc4ccc(F)c(Cl)c4)ncnc3cc2O[C@H]2CCOC2)cc(OC)c1OC | 4.15 µM | 24.5 µM | 28.4 µM | 20.5 µM | – | – | – | – | – | –
4 | COc1ccc(/C=C/C(=O)Nc2cc3c(Nc4ccc(F)c(Cl)c4)ncnc3cc2OC)cc1 | – | – | – | – | Not Active | Not Active | Not Active | – | – | –
5 | COc1ccc(/C=C/C(=O)Nc2cc3c(Nc4ccc(F)c(Cl)c4)ncnc3cc2O[C@H]2CCOC2)c(OC)c1 | 9.35 µM | 26.4 µM | 28.6 µM | 2.76 µM | – | – | – | – | – | –
6 | CN(C)C/C=C/C(=O)Nc1cc2c(Nc3ccc(F)c(Cl)c3)ncnc2cc1O[C@H]1CCOC1 [AFATINIB] | 0.05 µM | 6.81 µM | 5.83 µM | 4.1 µM | – | – | – | 0.0005 µM | – | –
7 | O=C(/C=C/c1ccccc1[N+](=O)[O-])Nc1cc2c(Nc3ccc(F)c(Cl)c3)ncnc2cc1O[C@H]1CCOC1 | 8.82 µM | 29.6 µM | 28.4 µM | 7.76 µM | – | – | – | – | – | –
8 | COc1cc(/C=C/C(=O)Nc2cc3c(Nc4ccc(F)c(Cl)c4)ncnc3cc2O[C@H]2CCOC2)cc(OC)c1O | 26.9 µM | 27.4 µM | 30.5 µM | 26.5 µM | – | – | – | – | – | –
9 | O=C(/C=C/c1ccc(Br)cc1)Nc1cc2c(Nc3ccc(F)c(Cl)c3)ncnc2cc1O[C@H]1CCOC1 | 35.3 µM | 27.4 µM | 32.4 µM | 28.2 µM | – | – | – | – | – | –
10 | O=C(/C=C/c1cccc(Cl)c1Cl)Nc1cc2c(Nc3ccc(F)c(Cl)c3)ncnc2cc1O[C@H]1CCOC1 | 23.2 µM | 30.5 µM | 30.1 µM | 27.5 µM | – | – | – | – | – | –
11 | O=C(/C=C/c1ccc(F)cc1Cl)Nc1cc2c(Nc3ccc(F)c(Cl)c3)ncnc2cc1O[C@H]1CCOC1 | 5.19 µM | 37.5 µM | 26.2 µM | 7.15 µM | – | – | – | – | – | –
12 | COc1ccc(/C=C/C(=O)Nc2cc3c(Nc4ccc(F)c(Cl)c4)ncnc3cc2O[C@H]2CCOC2)cc1 | 3.05 µM | 34.6 µM | 5.07 µM | 2.24 µM | – | – | – | – | 0.0091 µM | 0.886 µM
13 | COc1cc(/C=C/C(=O)Nc2cc3c(Nc4ccc(F)c(Cl)c4)ncnc3cc2O[C@H]2CCOC2)cc(OC)c1 | 10.8 µM | 34.2 µM | 30.3 µM | 25.6 µM | – | – | – | – | – | –
14 | COc1cc2ncnc(Nc3ccc(F)c(Cl)c3)c2cc1NC(=O)/C=C/c1ccccc1[N+](=O)[O-] | 33.2 µM | – | 36.5 µM | 14.3 µM | – | – | – | – | – | –
15 | COc1cc2ncnc(Nc3ccc(F)c(Cl)c3)c2cc1NC(=O)/C=C/c1ccc(C#N)cc1 | – | – | – | – | Not Active | Not Active | Not Active | – | – | –
16 | COc1cc2ncnc(Nc3ccc(F)c(Cl)c3)c2cc1NC(=O)/C=C/c1cc(OC)c(OC)c(OC)c1 | – | – | – | 38.2 µM | Not Active | – | Not Active | – | – | –
17 | N#Cc1ccc(/C=C/C(=O)Nc2cc3c(Nc4ccc(F)c(Cl)c4)ncnc3cc2O[C@H]2CCOC2)cc1 | – | – | 9.83 µM | 36.6 µM | Not Active | – | – | – | – | –
18 | O=C(/C=C/c1cc(Br)c(O)c(Br)c1)Nc1cc2c(Nc3ccc(F)c(Cl)c3)ncnc2cc1O[C@H]1CCOC1 | 28.8 µM | 27.7 µM | 30.6 µM | 25.5 µM | – | – | – | – | – | –
19 | COc1ccc(/C=C/C(=O)Nc2cc3c(Nc4ccc(F)c(Cl)c4)ncnc3cc2O[C@H]2CCOC2)c(OC)c1OC | 0.07 µM | 4.83 µM | 4.65 µM | 7.67 µM | – | – | – | – | 0.0036 µM | 0.478 µM
20 | COc1ccc(OC)c(/C=C/C(=O)Nc2cc3c(Nc4ccc(F)c(Cl)c4)ncnc3cc2OC)c1 | 11.2 µM | – | 34.2 µM | 28.6 µM | – | – | – | – | – | –
21 | COc1cc2ncnc(Nc3ccc(F)c(Cl)c3)c2cc1NC(=O)/C=C/c1ccc(F)cc1Cl | – | – | – | 32.7 µM | Not Active | – | Not Active | – | – | –
22 | COc1ccc(/C=C/C(=O)Nc2cc3c(Nc4ccc(F)c(Cl)c4)ncnc3cc2OC)c(OC)c1 | 33.2 µM | – | 36.6 µM | 38.5 µM | – | – | – | – | – | –
23 | O=C(/C=C/c1ccc([N+](=O)[O-])cc1)Nc1cc2c(Nc3ccc(F)c(Cl)c3)ncnc2cc1O[C@H]1CCOC1 | 12 µM | 27.4 µM | 26.7 µM | 22.8 µM | – | – | – | – | – | –
